From PubChem BioAssay
TAAR1 antagonist – human TAAR1 antagonists, primary screen, Fluo-8 calcium fluorescence, CHO RD-HGA16 cells. inhibition, % at 3 µM. Trace amine-associated receptor 1 (Homo sapiens), Q96RJ0. AID 624466, 2012. antagonist. hit rate 1.5% among 360,000;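 active = inhibition above a per-plate cutoff, the mean inhibition of test compounds on that plate plus 3 SD, cut at about 49% in these data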
Target sequence (Q96RJ0 whole entry, looked up): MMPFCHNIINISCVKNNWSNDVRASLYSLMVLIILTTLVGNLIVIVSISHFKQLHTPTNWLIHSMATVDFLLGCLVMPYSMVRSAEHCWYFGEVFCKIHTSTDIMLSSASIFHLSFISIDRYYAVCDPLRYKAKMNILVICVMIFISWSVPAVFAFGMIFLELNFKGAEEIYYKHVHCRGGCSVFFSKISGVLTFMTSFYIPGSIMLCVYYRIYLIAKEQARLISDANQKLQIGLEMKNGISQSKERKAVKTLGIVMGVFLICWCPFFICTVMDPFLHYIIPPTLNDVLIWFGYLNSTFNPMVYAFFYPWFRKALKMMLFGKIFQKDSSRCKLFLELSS
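Material: CHO RD-HGA16 cells bearing hTAAR1; compound dosing: one-point dosing, 3 µM nominal final; schedule: dye loading 75 min at 37 °C, then 30 min room temperature; measured by: calcium fluorescence with Fluo-8; control set: vehicle and agonist controls; replication: n of 1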
V1aR counter – agonists of human V1a receptor, primary screen, counter-screen for OXTR agonist project, fluorescence, CHO-V1R cells | Fluo-8 calcium fluorescence, agonist mode; 0% DMSO, 100% 3 nM vasopressin | AID 2797, 2010 | Vasopressin V1a receptor (Homo sapiens), P37288 | hit rate 0.25% among 320,000 | activation, % at 3 µM;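 active = activation above the mean activation of all tested compounds plus 3 SD, per screening run, cut at about 20% in these data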;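 note: signal is peak over basal fluorescence ratio across a 100 second FLIPR read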
TAAR1 agonist – human TAAR1 agonists, primary screen, Fluo-8 calcium fluorescence, CHO RD-HGA16 cells; vehicle wells 0%, saturating PEA agonist 100%; activation, % at 3 µM; hit rate 0.99% among 360,000;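 active = activation above the mean activation of all test compounds in the run plus 3 SD, cut at about 38% in these data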
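Assay system: CHO-derived RD-HGA16 cells with stable Gα16 and human TAAR1; timing: 17-24 h seeding, 75 min 37 °C dye, 30 min RT; read-out: % activation from peak over basal fluorescence ratio, DMSO-to-PEA scaled; measured by: kinetic Fluo-8 calcium fluorescence; benchmarks: low control DMSO, high control PEA (EC100); doses: 3 µM single concentration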
OXTR ag – human OXTR agonists, primary screen, fluorescence, CHO-OTR cells, Fluo-8 calcium. Fluo-8 calcium fluorescence; normalized: DMSO 0%, oxytocin 100%. hit rate 0.32% among 320,000. activation, % at 3 µM. Oxytocin receptor (Homo sapiens), P30559;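 active = activation above the mean of all tested compounds plus 3 SD, cutoff set per screening run, cut at about 20% in these data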;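 note: peak over basal fluorescence ratio from a 100 s FLIPR kinetic read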
OXTR potentiate – human OXTR potentiators, primary screen, fluorescence, CHO-OTR cells, Fluo-8 calcium; Fluo-8 calcium fluorescence, potentiator mode; 0% = oxytocin EC15, 100% = EC100; activation, % at 3 µM; hit rate 0.061% among 320,000;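 active = activation above that plate's cutoff, the mean activation of tested compounds plus 3 SD, cut at about 6.6% in these data, passing the limit was not always enough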
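assay system = CHO-OTR cells, human receptor | schedule = compound 6 min at room temperature before oxytocin, 100 s read | detection = Fluo-8 intracellular calcium fluorescence, ex 470-495, em 515-575 nm | evaluation = normalized max/min fluorescence ratio, % activation | control set = EC15 oxytocin alone as 0%, 75 nM oxytocin (EC100) as 100%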
TAAR1 ag conf – human TAAR1 agonists, retest of hits, confirmation, Fluo-8 calcium fluorescence, CHO RD-HGA16 cells; scaled: DMSO 0%, maximal phenethylamine 100%; AID 651783, 2012; activation, % at 3 µM; shares compounds with TAAR1 agonist; hit rate 82% among 2,400;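 active = activation above a cutoff set at the run's mean compound activation plus 3 SD, cut at about 39% in these data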
Ga16 nonsel ag – nonselective calcium mobilization agonists, CHO-Ga16 cells, counter-screen for hTAAR1 agonist project, cell-based, fluorescence, CHO-Ga16 parental line | shares compounds with TAAR1 agonist | Fluo-8 calcium fluorescence; normalized to maximal ATP response, DMSO zero | activation, % at 3 µM | hit rate 50% among 2,400 | AID 651787, 2012;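 active = activation above the run cutoff, the mean activation over all tested wells plus 3 SD, cut at about 12% in these data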
TAAR1 desens – TAAR1 desensitization by agonist hits, confirmation, counter-screen for TAAR1 agonist project, cell-based, fluorescence, tachyphylaxis; hit rate 46% among 2,400; shares compounds with TAAR1 agonist; CHO RD-HGA16 hTAAR1, Fluo-8 calcium, beta-PEA response inhibition; inhibition, % at 3 µM;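 active = inhibition above the run cutoff, the mean inhibition of all test compounds plus 3 SD, cut at about 49% in these data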;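 note: beta-PEA stimulus applied at its EC80; loss of beta-PEA calcium signal after compound pretreatment read as receptor desensitization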
Ga16 antag count – inhibition of ATP-evoked calcium response in CHO-Ga16 cells, counter-screen for TAAR1 agonist project, cell-based, fluorescence; shares compounds with TAAR1 agonist; hit rate 39% among 2,400; inhibition, % at 3 µM; CHO-Ga16 ATP-induced calcium, Fluo-8 fluorescence;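 active = inhibition above the plate's mean compound inhibition plus 3 SD, computed per plate, cut at about 22% in these data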
Large screens that a line does not name were inactive (follow-up assays come after a bar, where shown). An excerpt weighted towards active compounds, which were near 2.3% of everything screened.

O=C(N/N=C\c1c(O)ccc2ccccc12)c1cncc(Br)c1	TAAR1 antagonist 59, V1aR counter 155, TAAR1 agonist 121, OXTR ag 152 | TAAR1 ag conf 72 | Ga16 nonsel ag 90 | TAAR1 desens 52 | Ga16 antag count 58
CCn1ncc(Br)c1C(=O)NC1CCCCCCC1	none (no result: V1aR counter, OXTR ag, OXTR potentiate)
COc1ccc(-c2csc3ncn(CC(=O)N4CCOCC4)c(=O)c23)cc1	none
CC(=O)c1ccc(NC(=O)C2C3C=CC(C3=C(c3ccccc3)c3ccccc3)C2C(=O)O)cc1 (stereo unspecified)	TAAR1 agonist 74.6 | TAAR1 ag conf 101.6 | Ga16 nonsel ag 71.3 | TAAR1 desens inactive | Ga16 antag count inactive
Cc1ccnc(NC(=O)Nc2ccc3c(c2)OCO3)c1	TAAR1 agonist 46.8 | TAAR1 ag conf 87.4 | Ga16 nonsel ag inactive | TAAR1 desens 66.5 | Ga16 antag count inactive
O=C(c1cccc(S(=O)(=O)N2CCCC2)c1)N1CCN(S(=O)(=O)c2cccc(Cl)c2)CC1	none (no result: V1aR counter, OXTR ag, OXTR potentiate)
O=C(c1cc(C2CC2)nn1-c1ccccc1)N1CCN(Cc2ccccc2)CC1	none (no result: V1aR counter, OXTR ag, OXTR potentiate)
CCN(C(=O)COC(=O)c1ccc(=O)n(Cc2ccccc2)n1)C1CCS(=O)(=O)C1 (stereo unspecified)	none (no result: V1aR counter, OXTR ag, OXTR potentiate)
CCOc1ccc(OCCOCCN2CCc3ccccc3C2)cc1	none
CCCCCCCCC(NC(=O)c1ccc(C#N)cc1)C(=O)NCCC (stereo unspecified)	none
COc1cc(OC)cc(C(=O)NC(=S)NNC(=O)[C@H]2C[C@@H]2c2ccccc2)c1	TAAR1 antagonist 107, TAAR1 agonist 174, OXTR ag 23 | TAAR1 ag conf 113 | Ga16 nonsel ag 102 | TAAR1 desens 89 | Ga16 antag count 65
Nc1[nH]c(C(=O)c2ccccc2)c(-c2ccc(F)cc2)c1C(=O)NCc1ccccc1	none (no result: V1aR counter, OXTR ag, OXTR potentiate)
CC1(C)CC(=O)C(C(=O)/C=C/NCCc2ccccc2)C(=O)C1	TAAR1 antagonist 92, TAAR1 agonist 87 | TAAR1 ag conf 109 | Ga16 nonsel ag inactive | TAAR1 desens 93 | Ga16 antag count inactive
NC(c1csc(NC(=O)Nc2cccc(Cl)c2)n1)c1ccccc1Cl (stereo unspecified)	TAAR1 agonist 52.1 (no result: V1aR counter, OXTR ag, OXTR potentiate) | TAAR1 ag conf 66.2 | Ga16 nonsel ag 27.3 | TAAR1 desens 64.3 | Ga16 antag count 46.6
O=C(CC1CCCC1)N[C@H](C(=O)N1CCC[C@H]1C(=O)NCc1ccccc1)c1ccccc1	none (no result: V1aR counter, OXTR ag, OXTR potentiate)
COc1cc(CN2CCCC(C(=O)c3ccc(C(C)(C)C)cc3)C2)cc(OC)c1O (stereo unspecified)	TAAR1 agonist 54 | TAAR1 ag conf inactive | Ga16 nonsel ag inactive | TAAR1 desens inactive | Ga16 antag count inactive
CCOc1ccc(NS(=O)(=O)c2ccc(C(=O)NCC(c3ccco3)N3CCCC3)cc2)cc1 (stereo unspecified)	V1aR counter 23, TAAR1 agonist 65, OXTR ag 35 | TAAR1 ag conf 83 | Ga16 nonsel ag 39 | TAAR1 desens inactive | Ga16 antag count 29
O=C(CSc1cn[nH]n1)Nc1cccc(C(F)(F)F)c1	none
